From PubChem
HePTP inh: inhibitors of human HePTP phosphatase; 110,000 tested, 0.64% active; recombinant HePTP phosphatase activity, OD absorbance; inhibition, % at 20 µM; in the data active means inhibition above about 50%;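 further: plate controls were vehicle for no effect and reference inhibitor for full effect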
Target sequence (P35236 whole entry, looked up): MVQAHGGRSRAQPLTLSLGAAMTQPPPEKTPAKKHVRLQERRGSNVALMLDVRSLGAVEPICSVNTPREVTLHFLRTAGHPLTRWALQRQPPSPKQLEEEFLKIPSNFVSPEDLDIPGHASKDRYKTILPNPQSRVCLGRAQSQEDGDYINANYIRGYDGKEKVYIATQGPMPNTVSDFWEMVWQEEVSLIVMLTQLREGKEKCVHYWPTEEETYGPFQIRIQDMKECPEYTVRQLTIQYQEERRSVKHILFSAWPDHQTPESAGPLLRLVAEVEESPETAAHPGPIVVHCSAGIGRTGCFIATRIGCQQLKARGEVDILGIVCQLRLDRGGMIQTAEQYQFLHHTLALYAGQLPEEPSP
Ecoli WT expand: E. coli BW25113 growth inhibition, expanded screen | 98,000 tested, 0.15% active | AID 710 | growth inhibition, % at 100 µM | OD600 absorbance;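 active means growth inhibition above about 50% at one test dose, limit read from the data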;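 further: growth measured after 20 h incubation at 37 °C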
PLAP activator: activates human placental alkaline phosphatase; P05187; purified PLAP enzyme, luminescent substrate read-out; hits give high values; activation fold at 20 µM; 96,000 tested, 1.2% active; in the data active means activation fold above about 2
PostGolgi yeast: growth inhibition of a yeast mutant, post-Golgi transport screen; post-Golgi transport phenotypic cell assay; 98,000 tested, 0.9% active; inhibition, % at 10 µM; AID 739;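 further: yeast cells grown in 1536-well plates; yeast grown about 18 h at 30C before absorbance read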
PostGolgi ctrl: growth of the yeast control strain, post-Golgi counter-screen. inhibition, % at 10 µM. AID 738. efflux-deficient yeast background strain, growth absorbance A615, 16 h. 98,000 tested, 5% active
Ecoli tolC: growth inhibitors of E. coli BW25113 tolC mutant. 65,000 tested, 2.2% active. growth inhibition, % at 10 µM (by protocol). AID 573. OD615;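 active means growth inhibition at or above a cutoff equal to the mean over every tested compound plus 3 SD, cut at about 60% in these data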;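 further: growth measured after 20 h incubation at 37 °C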
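Signal: optical density read at 615 nm; Assay system: E. coli ΔtolC::kan strain BW25113; Times: 20 h incubation with compound, 37 °C; Dosing: 10 µM final, single dose.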
* hit, by the source's call; . = no result shown. The list is not random: actives were taken first. Their share in the collection is about 5.4%. Unless noted, no stated cut-off is given here; in the data, active means inhibition above about 30%; inactive means the rest.

SMILES | HePTP inh | Ecoli WT expand | PLAP activator | PostGolgi yeast | PostGolgi ctrl | Ecoli tolC
O=C1CC(SC(=Nc2ccccc2)Nc2ccccc2)C(=O)N1c1cccc(Cl)c1 (stereo not given) | . | -9.0 | 0.9 | 4.6 | 32.6* | .
O=C(Nc1nnc(-c2ccc3c(c2)CCCC3)o1)c1ccccc1Cl | 9.6 | 6.0 | 1 | 88.5* | 28.3 | 97.6*
CC(=O)C1=C(C)NC(=O)NC1c1cc(Br)ccc1O (stereo not given) | 11.2 | . | . | . | . | .
Brc1ccccc1OCCCOc1cccc2cccnc12 | 8.6 | . | . | . | . | .
Cc1cc(Nc2ccc(N3CCC(C)CC3)cc2)n2ncnc2n1 | -6.1 | 1.0 | 2* | -7.5 | -1.3 | 11.2
Cc1nnc2n1NC(c1ccc(Cl)cc1)C(C(=O)N(C)C1CCCCC1)S2 (stereo not given) | 7.4 | 6.0 | 2.2* | 22.2 | 0.3 | 12.0
Cc1cc(NC(=O)CCS(=O)(=O)c2nc(-c3ccccc3)cc(C(F)(F)F)n2)no1 | 11.3 | . | 1.2 | . | . | 6.8
Cc1ccc(S(=O)(=O)NC(CC(=O)n2nc(C)cc2C)c2ccccc2)cc1 (stereo not given) | . | 0.0 | 1.1 | -5.3 | 35.3* | .
COc1cc(OC)c(OC)cc1CNCC1OCCc2ccccc21 (stereo not given) | 8.1 | . | . | . | . | .
Cc1ccc(OCCCn2c(CO)nc3ccccc32)cc1 | 9.9 | 9.0 | 1.6 | 36.7* | 7.4 | 38.0
O=C(CCn1c(=O)sc2ccccc21)Nc1nc2ccccc2s1 | . | -11.0 | 0.9 | -4.4 | 59.9* | .
COc1ccccc1NC(=O)CN(c1ccc(C)cc1)S(=O)(=O)c1ccc(SC)cc1 | -1.1 | . | . | . | . | .
Cc1ccc(C(=O)N/C(=C/c2cccs2)c2nc3ccccc3[nH]2)cc1 | -0.1 | . | . | . | . | .
COc1ccc2c(c1)c1ncn(CCc3ccccc3)c(=O)c1n2C | . | -5.0 | 1.5 | -16.5 | 39.2* | .
O=C(O)CCCN1C(=O)/C(=C\c2ccc(-c3cccc([N+](=O)[O-])c3)o2)SC1=S | 97.4* | . | . | . | . | .
COc1ccc2[nH]c3c(NCCN(C(C)C)C(C)C)ncnc3c2c1 | -1.7 | 12.0 | 1.5 | 2.1 | 5.2 | -5.6
COc1ccc(NC(=S)NC(NC(=O)c2ccc(Cl)cc2Cl)C(Cl)(Cl)Cl)c([N+](=O)[O-])c1 (stereo not given) | . | -11.0 | 1 | 68.9* | 22.4 | .
Cc1ccccc1NC(=S)NNC(=O)c1ccoc1C | . | 4.0 | 2.1* | 3.1 | 7.4 | .
CC(C)c1nc(N2CCN(C(=O)c3ccco3)CC2)c2c3c(sc2n1)CCCC3 | -0.6 | 3.0 | 1.4 | 3.9 | 17.6 | 78.7*
CC(/C=N/NC(=O)c1cc(-c2ccccc2)n[nH]1)=C\c1ccccc1 | 0.0 | . | . | . | . | .
CC(C)C(=O)Nc1ccc(O)c(-c2nc3ccccc3s2)c1 | 11.1 | . | . | . | . | .
CCN(CC(=O)NCCc1ccc(S(N)(=O)=O)cc1)Cc1nc2ccccc2c(=O)[nH]1 | 3.7 | 9.0 | . | -3.9 | 3.0 | -8.9
O=C(N=Nc1c(O)n(CN2CCOCC2)c2ccccc12)c1ccccc1 | -11.9 | . | . | . | . | .
Cn1c(-c2cccc(Br)c2)cnc1NCc1cccnc1 | 4.7 | 9.0 | 1.6 | 0.4 | -0.3 | 8.1
Cc1cccc(N2CCN(C(=O)Cn3cccc3)CC2)c1C | 1.5 | 6.0 | 1.3 | 4.0 | 8.3 | 14.1
SMILES | HePTP inh | Ecoli WT expand | PLAP activator | PostGolgi yeast | PostGolgi ctrl | Ecoli tolC
CS(=O)(=O)N(CC(=O)Nc1ccc(Oc2ccccc2)cc1)c1ccccc1 | -25.0 | . | . | . | . | .
CCCC(=O)Nc1ccc(NC(=O)COc2ccc(C(C)(C)C)cc2)cc1 | -10.6 | . | . | . | . | .
COC(=O)Nc1sc2c(c1C(=O)OC)CCCCC2 | 10.2 | . | . | . | . | .
COc1ccc(OC)c(NC(=S)NC(NC(=O)c2ccccc2Cl)C(Cl)(Cl)Cl)c1 (stereo not given) | 104.0* | . | . | . | . | .
COc1ccc2nc(N3CCC(O)CC3)c(C#N)cc2c1 | -3.3 | 3.0 | 1.8 | -2.1 | 11.4 | 11.5
CC1CCC(n2c(=S)[nH]c3ccccc3c2=O)CC1 (stereo not given) | -10.0 | -7.0 | 0.8 | 3.0 | 49.4* | 5.8
COc1ccc(OC)c(/C=N\N2CCN(c3ccccc3)CC2)c1 | -4.1 | . | . | . | . | .
COc1ccc(NC(=O)NCCN2CCN(c3cccc(Cl)c3)CC2)cc1 | -8.8 | 4.0 | 1.2 | 42.6* | 42.1* | -5.1
COc1ccc(C(=O)Nc2sc3c(c2C(=O)OC(C)C)CCCC3)cc1OC | 2.7 | . | . | . | . | .
O=C(NCc1ccccc1)C(c1ccccc1)N(Cc1cccs1)C(=O)c1cnccn1 (stereo not given) | . | -6.0 | 1.1 | -2.8 | 40.2* | .
O=C(c1nn2c(c1Cl)NC(c1ccco1)CC2C(F)(F)F)N1CCN(Cc2ccccc2)CC1 (stereo not given) | 6.3 | . | . | . | . | .
COc1c(Cl)cc(/C=C2/SC(=S)NC2=O)cc1Cl | -7.2 | . | . | . | . | .
O=C(O)CCC(=O)N1CCc2cc(S(=O)(=O)N3CCC(Cc4ccccc4)CC3)ccc21 | -9.5 | -12.0 | 1.3 | 4.8 | . | 100.0*
O=C(COc1ccc(Br)cc1)Nc1cccc(NC(=O)c2ccccc2Cl)c1 | 11.2 | . | . | . | . | .
CC(C)CC(c1nnnn1C1CCCC1)N1CCN(c2ccccc2F)CC1 (stereo not given) | 10.4 | -2.0 | 1.1 | 72.3* | 86.9* | 35.2
COCCCNC(=O)CN(c1ccc(Cl)cc1)S(=O)(=O)c1ccccc1 | -14.2 | . | . | . | . | .
Cc1cccc(N2CCN(C(=O)c3cc4c(=O)n(C)c5ccccc5c4n3C)CC2)c1C | -6.1 | -13.0 | 0.9 | 3.1 | 39.5* | -1.6
O=C(NCCCn1ccnc1)C12CC3CC(CC(C3)C1)C2 | -4.5 | . | . | . | . | .
CCOC(=O)C1CCCN(c2c(NCCCN(CC)c3ccccc3)c(=O)c2=O)C1 (stereo not given) | 4.9 | 5.0 | 1 | 1.9 | 34.6* | 2.7
Cc1ccc(S(=O)(=O)C(C#N)c2nc3ccccc3nc2N2CC(C)OC(C)C2)cc1C (stereo not given) | 6.3 | 6.0 | 1.4 | 15.4 | 13.3 | 47.5
O=C(c1ccco1)N1N=C(c2cccs2)CC1c1ccc(F)cc1 (stereo not given) | . | -1.0 | 1 | 13.8 | 34.9* | .
O=c1[nH]cnc2scc(-c3ccc(-c4ccccc4)cc3)c12 | -11.1 | -12.0 | 0.8 | 0.3 | 7.8 | .
O=S(=O)(N=C(Nc1ccccn1)c1ccccc1)c1ccc(Cl)cc1 | 7.5 | . | . | . | . | .
Cc1ccc(NC(=O)c2cc([N+](=O)[O-])ccc2NCc2cccnc2)cc1Cl | . | -8.0 | 0.9 | 22.5 | 30.9* | .
N/C(Cc1ccc(Cl)cc1Cl)=N\OC(=O)c1cccs1 | . | 14.0 | 0.8 | 19.6 | 58.5* | .
SMILES | HePTP inh | Ecoli WT expand | PLAP activator | PostGolgi yeast | PostGolgi ctrl | Ecoli tolC
O=C(OC1CCCCC1)c1ccc(NC(=O)c2ccco2)cc1 | 4.0 | -10.0 | 1 | -6.3 | 29.3 | 96.2*
O=C(O)c1cc(NC(=O)c2ccc3c(c2)C(=O)N(N2C(=O)c4ccccc4C2=O)C3=O)cc(C(=O)O)c1 | -19.3 | . | . | . | . | .
COc1cnn(-c2ccccc2)c(=O)c1SCc1ccc(Cl)cc1Cl | . | -14.0 | 0.9 | -4.7 | 36.1* | .
O=C(N1CCN(c2ccccc2)CC1)C12CC3CC(CC(C3)C1)C2 | -4.2 | -2.0 | 1.1 | 12.4 | 44.9* | 10.8
Cc1cc(C)cc(OCC(=O)Nc2ccc(N3CCN(C(=O)c4ccco4)CC3)cc2)c1 | . | -1.0 | 1.6 | -1.9 | -2.5 | .
CCOc1cc(/C=C2/SC(=S)NC2=O)cc(Cl)c1OCc1ccc(Cl)cc1Cl | 84.1* | . | . | . | . | .
O=C(CN(Cc1ccc2c(c1)OCO2)C(=O)CSc1nc2ccccc2o1)NC1CCCCC1 | 5.2 | 2.0 | 1.1 | 5.2 | 4.3 | 100.0*
